Data on 39 compounds can be found in ChEMBL document CHEMBL4354819, “Discovery of Novel Small Molecule Dual Inhibitors Targeting Toll-Like Receptors 7 and 8” (J Med Chem, 2019).

Each structure is given as a SMILES string.

What all share (type): cell-based
For assay [1], the target named is T1, Toll-like receptor 7 (Homo sapiens) (UniProt Q9NYK1).
T1 sequence (whole entry): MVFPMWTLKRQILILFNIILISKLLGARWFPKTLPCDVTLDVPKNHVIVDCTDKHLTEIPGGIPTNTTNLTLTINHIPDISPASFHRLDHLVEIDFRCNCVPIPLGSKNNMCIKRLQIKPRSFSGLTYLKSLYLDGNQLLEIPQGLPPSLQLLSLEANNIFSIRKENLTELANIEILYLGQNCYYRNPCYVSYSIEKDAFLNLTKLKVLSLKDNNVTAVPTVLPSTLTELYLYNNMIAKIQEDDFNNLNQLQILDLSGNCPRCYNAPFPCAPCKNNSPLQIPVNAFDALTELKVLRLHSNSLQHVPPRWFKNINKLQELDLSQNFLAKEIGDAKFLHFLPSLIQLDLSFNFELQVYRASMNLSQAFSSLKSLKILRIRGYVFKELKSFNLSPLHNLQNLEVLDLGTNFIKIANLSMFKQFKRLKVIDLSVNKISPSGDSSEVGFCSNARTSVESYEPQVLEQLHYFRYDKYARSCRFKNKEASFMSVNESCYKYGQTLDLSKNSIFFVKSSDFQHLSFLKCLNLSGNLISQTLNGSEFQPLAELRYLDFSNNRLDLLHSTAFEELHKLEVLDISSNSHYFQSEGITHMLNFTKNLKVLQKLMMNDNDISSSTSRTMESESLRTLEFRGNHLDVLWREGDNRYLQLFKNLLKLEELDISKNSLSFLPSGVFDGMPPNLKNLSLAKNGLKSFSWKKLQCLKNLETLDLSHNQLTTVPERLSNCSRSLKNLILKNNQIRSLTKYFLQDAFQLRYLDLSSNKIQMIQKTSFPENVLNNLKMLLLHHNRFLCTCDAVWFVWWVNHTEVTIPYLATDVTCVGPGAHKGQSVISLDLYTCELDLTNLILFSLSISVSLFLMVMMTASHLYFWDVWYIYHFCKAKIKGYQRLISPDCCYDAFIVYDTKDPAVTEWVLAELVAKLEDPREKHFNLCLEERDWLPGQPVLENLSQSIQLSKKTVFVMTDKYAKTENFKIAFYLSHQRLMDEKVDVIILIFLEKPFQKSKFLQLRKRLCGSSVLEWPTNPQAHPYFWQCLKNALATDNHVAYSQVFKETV
The assay can be described thus: Inhibition of human TLR7 expressed in HEK293 cells assessed as reduction in resiquimod-induced NFkappaB production at 1.5 to 5 uM incubated for 16 hrs by quanti-blue SEAP assay. The essentials: (§1)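 Selectivity panel in stably transfected HEK 293-Blue cells, each overexpressing one human TLR with an inducible SEAP reporter. Agonists: Pam3CSK4 (TLR1/2), Pam2CSK4 (TLR2/6), poly(I:C) (TLR3), LPS (TLR4), R848 (TLR7/8), ODN 2006 (TLR9). Cells were exposed to compound for 16 h. Activity = (raw − untreated)/(ligand + solvent − untreated), with ligand + solvent set as 100%.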

Assay [2] concerns the target T2, Toll-like receptor 8 (Homo sapiens) (UniProt Q9NR97).
T2 sequence (whole entry): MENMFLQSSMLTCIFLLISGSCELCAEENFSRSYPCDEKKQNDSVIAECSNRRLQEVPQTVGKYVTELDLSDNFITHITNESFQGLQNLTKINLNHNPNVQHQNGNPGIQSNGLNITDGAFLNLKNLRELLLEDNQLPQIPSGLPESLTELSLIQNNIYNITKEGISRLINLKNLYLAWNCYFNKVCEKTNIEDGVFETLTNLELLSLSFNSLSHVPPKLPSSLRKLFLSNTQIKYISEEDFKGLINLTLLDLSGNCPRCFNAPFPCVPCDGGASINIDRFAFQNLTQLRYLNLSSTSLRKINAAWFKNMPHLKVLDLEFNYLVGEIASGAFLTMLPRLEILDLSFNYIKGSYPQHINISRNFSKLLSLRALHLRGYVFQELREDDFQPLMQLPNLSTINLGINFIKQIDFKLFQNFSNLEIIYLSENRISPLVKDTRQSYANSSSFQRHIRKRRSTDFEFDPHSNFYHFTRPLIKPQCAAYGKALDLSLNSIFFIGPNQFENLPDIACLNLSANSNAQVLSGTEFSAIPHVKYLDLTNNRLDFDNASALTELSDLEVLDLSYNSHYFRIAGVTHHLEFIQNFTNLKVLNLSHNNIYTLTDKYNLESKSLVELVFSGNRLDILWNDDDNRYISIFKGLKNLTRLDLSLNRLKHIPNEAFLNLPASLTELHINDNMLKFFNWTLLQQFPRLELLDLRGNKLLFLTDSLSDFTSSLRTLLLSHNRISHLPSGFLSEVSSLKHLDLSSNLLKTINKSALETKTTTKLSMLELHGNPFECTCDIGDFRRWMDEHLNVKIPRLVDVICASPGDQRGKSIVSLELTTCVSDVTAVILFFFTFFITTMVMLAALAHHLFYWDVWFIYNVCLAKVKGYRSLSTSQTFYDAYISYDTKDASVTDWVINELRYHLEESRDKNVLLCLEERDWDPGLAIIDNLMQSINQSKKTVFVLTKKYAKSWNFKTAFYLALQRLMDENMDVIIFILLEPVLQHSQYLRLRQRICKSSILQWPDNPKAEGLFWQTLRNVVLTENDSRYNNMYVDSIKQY
The assay can be described thus: Inhibition of human TLR8 expressed in HEK293 cells assessed as reduction in R848-induced NFkappaB production at 1.5 to 5 uM incubated for 16 hrs by quanti-blue SEAP assay. The essentials:
as §1

The target of a further assay is T3, Toll-like receptor 7 (Homo sapiens, UniProt Q9NYK1).
T3 sequence (Q9NYK1 whole entry): T1 sequence (whole entry)
In words: Inhibition of human TLR7 expressed in HEK293 cells assessed as reduction in R848-induced NFkappaB production incubated for 16 hrs by quanti-blue SEAP assay. The essentials: (§2)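 HEK 293-Blue cells stably expressing hTLR7 or hTLR8 with an inducible SEAP reporter were incubated 16 h with compound under 1 µg/mL R848 stimulation. SEAP was read at 620 nm. Data were normalized to the R848 control, and IC50 was taken from concentration-response curves. […] Mean ± s.d., n = 3 independent experiments.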

For assay [3], the target named is T2, Toll-like receptor 8 (Homo sapiens). The assay can be described thus: Inhibition of human TLR8 expressed in HEK293 cells assessed as reduction in R848-induced NFkappaB production at 50 uM incubated for 16 hrs by quanti-blue SEAP assay relative to control. The essentials:
as §2

The target of a further assay is T4, Toll-like receptor 8 (Homo sapiens, UniProt Q9NR97).
T4 sequence (Q9NR97 whole entry): T2 sequence (whole entry)
The assay can be described thus: Inhibition of human TLR8 expressed in HEK293 cells assessed as reduction in R848-induced NFkappaB production incubated for 16 hrs by quanti-blue SEAP assay. The essentials: as §2

Assay [4] has as its target T1, Toll-like receptor 7 (Homo sapiens). The assay can be described thus: Inhibition of human TLR7 expressed in HEK293 cells assessed as reduction in R848-induced NFkappaB production at 50 uM incubated for 16 hrs by quanti-blue SEAP assay relative to control. The essentials:
as §2

For `O=S(=O)(Nc1ccc(Oc2cc(C(F)(F)F)cc(C(F)(F)F)c2)cc1)c1c(F)cccc1Cl`, the inhibition in assay [1] and in assay [2] was 0% in each case.
`O=C(Nc1ccc(Oc2cc(C(F)(F)F)cc(C(F)(F)F)c2)cc1)C1CCCCC1`: the inhibition in assay [1] and in assay [2] was 0% in each case.
For the compound `O=C(Nc1ccc(Oc2cc(C(F)(F)F)cc(C(F)(F)F)c2)cc1)c1ccc2[nH]ccc2c1`, the IC50 (in general, the concentration at which inhibition is half-maximal) at Toll-like receptor 7 is above 50 µM. Also, in assay [3], the inhibition (usually the percentage by which the read-out fell short of the control) was in the range of 20 to 30%.
`O=C(Nc1ccc(Oc2cc(C(F)(F)F)cc(C(F)(F)F)c2)cc1)c1ccco1`: the inhibition in assay [1] and in assay [2] was 0% each time.
Turning to `O=C(Nc1ccc(Oc2cc(C(F)(F)F)cc(C(F)(F)F)c2)cc1)c1cc(Cl)ccc1F`, the IC50 on Toll-like receptor 8 is 1.11 µM. Moreover, the inhibition in assay [4] was 20 to 30%.
Regarding `O=C(Nc1ccc(Oc2cc(C(F)(F)F)cc(C(F)(F)F)c2)cc1)c1ncccc1F`, at Toll-like receptor 7, the IC50 is above 50 µM. In addition, the inhibition in assay [2] worked out at 0%.
As for `O=C(Nc1ccc(Oc2cc(C(F)(F)F)cc(C(F)(F)F)c2)cc1)c1c(F)cccc1F`, the inhibition in assay [2] was 0%.
On to `O=C(Nc1ccc(Oc2cc(C(F)(F)F)cc(C(F)(F)F)c2)cc1)c1cc(I)ccc1F`, for which the inhibition is 0% in assay [1] and 20 to 30% in assay [3].
As to `O=S(=O)(Nc1ccc(Oc2cc(C(F)(F)F)cc(C(F)(F)F)c2)cc1)c1ccccc1F`, the inhibition in assay [1] and in assay [2] was 0% each time.
As for `Fc1cccc(I)c1-c1nc2cc(Oc3cc(C(F)(F)F)cc(C(F)(F)F)c3)ccc2[nH]1`, the inhibition in assay [1] and in assay [2] was 0% in each case.
On to `O=C(Nc1ccc(Oc2cc(C(F)(F)F)cc(C(F)(F)F)c2)cc1)c1ccc(O)cc1F`, for which the concentration for half-maximal inhibition (IC50) on Toll-like receptor 8 was above 50 µM. For the same compound, the inhibition in assay [1] amounted to 0%.
Consider `O=C(Nc1ccc(Oc2cc(C(F)(F)F)cc(C(F)(F)F)c2)cc1)c1c(F)cccc1OC(F)(F)F`, for which the IC50 at Toll-like receptor 7 and at Toll-like receptor 8 was above 50 µM throughout.
`O=C(Nc1ccc(Oc2cc(Br)cc(C(F)(F)F)c2)cc1)c1c(F)cccc1Cl`: the IC50 on Toll-like receptor 8 came out at 2.32 µM.
On to `O=C(Nc1ccc(Oc2cc(Cl)cc(C(F)(F)F)c2)cc1)c1c(F)cccc1Cl`, for which the IC50 on Toll-like receptor 8 stood at 2.04 µM.
`C#Cc1cccc(F)c1C(=O)Nc1ccc(Oc2cc(C(F)(F)F)cc(C(F)(F)F)c2)cc1`: the inhibition in assay [1] and in assay [2] was 0% each time.
Regarding `O=C(Nc1ccc(Oc2cc(C(F)(F)F)cc(C(F)(F)F)c2)cc1)c1ccc(I)cc1F`, the 50% inhibitory concentration (IC50) at Toll-like receptor 7 and at Toll-like receptor 8 was above 50 µM each time.
For the compound `O=C(Nc1ccc(Oc2cc(O)cc(C(F)(F)F)c2)cc1)c1c(F)cccc1Cl`, the inhibition in assay [1] and in assay [2] was 0% in each case.
As for `O=C(Nc1ccc(Oc2cc(C(F)(F)F)cc(C(F)(F)F)c2)cc1)c1c(F)c(F)c(F)c(F)c1F`, the inhibition in assay [1] and in assay [2] was 0% each time.
As to `O=C(Nc1ccc(Oc2cc(C(F)(F)F)cc(C(F)(F)F)c2)cc1O)c1c(F)cccc1Cl`, the IC50 on Toll-like receptor 8 came to 4.02 µM. Also, the inhibition in assay [1] was determined as 0%.
For the compound `Nc1cccc(F)c1C(=O)Nc1ccc(Oc2cc(C(F)(F)F)cc(C(F)(F)F)c2)cc1`, the inhibition in assay [3] and in assay [4] was 20 to 30% throughout.
Take `N#Cc1c(Br)cccc1Oc1ccc(-c2nnco2)cc1`: the IC50 on Toll-like receptor 8 came out at 0.88 µM.
As to `O=C(Nc1ccc(Oc2cc(C(F)(F)F)cc(C(F)(F)F)c2)cc1)c1ccccc1F`, the IC50 at Toll-like receptor 7 was above 50 µM; on Toll-like receptor 8, 3 µM.
On the same counts, the results for `Nc1ccc(C(=O)Nc2ccc(Oc3cc(C(F)(F)F)cc(C(F)(F)F)c3)cc2)c(F)c1` are above 50 µM and above 50 µM.
Regarding `N#Cc1c(Cl)cccc1COc1ccc(-c2nnco2)cc1`, the IC50 on Toll-like receptor 8 came to 2.52 µM.
`O=C(Nc1ccc(Oc2cc(F)cc(C(F)(F)F)c2)cc1)c1c(F)cccc1Cl`: the 50% inhibitory concentration (IC50) at Toll-like receptor 8 came out at 1.59 µM.
As for `O=C(Nc1ccc(Oc2cc(C(F)(F)F)cc(C(F)(F)F)c2)cc1)c1ccc2nc[nH]c2c1`, at Toll-like receptor 7, the IC50 is above 50 µM. Moreover, in assay [3], the inhibition fell in the range of 20 to 30%.
As to `Fc1cccc(Cl)c1CNc1ccc(Oc2cc(C(F)(F)F)cc(C(F)(F)F)c2)cc1`, the 50% inhibitory concentration (IC50) on Toll-like receptor 7 and at Toll-like receptor 8 was above 50 µM each time.
For `O=C(Nc1ccc(Oc2cc(I)cc(C(F)(F)F)c2)cc1)c1c(F)cccc1Cl`, at Toll-like receptor 8, the half-maximal inhibitory concentration (IC50) is above 5 µM.
As for `Cc1nnc(-c2ccc(C(=O)Oc3cccc(Cl)c3C#N)cc2)o1`, in assay [2], the inhibition is 0%.
`O=C(Nc1ccc(Oc2cccc(C(F)(F)F)c2)cc1)c1c(F)cccc1Cl`: the half-maximal inhibitory concentration (IC50) on Toll-like receptor 7 is 2.65 µM; on Toll-like receptor 8 it was 2.41 µM.
Take `O=[N+]([O-])c1c(Cl)cccc1Oc1ccc(-c2nnco2)cc1`: on Toll-like receptor 8, the 50% inhibitory concentration (IC50) is 0.77 µM.
The same measure, in the same setting: to `c1ccc(Oc2ccc(-c3nnco3)cc2)cc1` belongs 7.26 µM.
For the compound `O=C(Nc1ccc(Oc2cc(C(F)(F)F)cc(C(F)(F)F)c2)cc1)c1sccc1Cl`, the IC50 at Toll-like receptor 8 was found to be 3.2 µM. For the same compound, in assay [1], the inhibition is 0%.
`Nc1c(Cl)cccc1Oc1ccc(-c2nnco2)cc1`: the half-maximal inhibitory concentration (IC50) on Toll-like receptor 8 was found to be 5.29 µM.
With `O=C(Nc1ccc(Oc2cc(C(F)(F)F)cc(C(F)(F)F)c2)cc1)c1c(F)cccc1Br`, the IC50 at Toll-like receptor 7 turned out to be 1 µM; on Toll-like receptor 8, 6 µM.
With `O=C(Nc1cccc(Oc2cc(C(F)(F)F)cc(C(F)(F)F)c2)c1)c1c(F)cccc1Cl`, the inhibition in assay [1] is 0%.
With `N#Cc1c(Cl)cccc1Oc1ccc(-c2ncco2)cc1`, the inhibition in assay [2] came out at 0%.
`O=C(Nc1ccc(Oc2cc(C(F)(F)F)cc(C(F)(F)F)c2)cc1)c1c(O)cccc1F`: the inhibition in assay [3] and in assay [4] was 20 to 30% throughout.
As for `O=C(Nc1ccc(Oc2cc(C(F)(F)F)cc(C(F)(F)F)c2)cc1O)c1c(F)cccc1I`, the half-maximal inhibitory concentration (IC50) on Toll-like receptor 7 was found to be 4.73 µM; at Toll-like receptor 8, 2.63 µM.
